Assay results from ChEMBL document CHEMBL1158486, “Combining hit identification strategies: fragment-based and in silico approaches to orally active 2-aminothieno[2,3-d]pyrimidine inhibitors of the Hsp90 molecular chaperone” (J Med Chem, 2009).

Legend:
[1] = Metabolic stability in human liver microsomes assessed as compound turnover at 1 uM after 10 mins in presence of NADPH relative to control without NADPH; type: ADME, Microsome; conditions: read-out: Stability
In short: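 Compound at 1 μM incubated 10 min with liver microsomes (0.5 mg/mL) ± 2 mM NADPH; microsome sources were human mixed pool, C57 mouse and SD rat. Reaction stopped by acetonitrile precipitation, supernatant analysed by LC/MSMS. Turnover expressed as percent of no-NADPH control, n = 3.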

[2] = Antitumor activity against human WM266.4 cells xenografted in Ncr athymic mouse assessed as effect of relative tumor volume at 100 mg/kg, po commenced 6 days after tumor cell inoculation and continued daily measured after 21 days; type: functional, WM 266-4
In short: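 Female Ncr athymic mice, 6-8 weeks old, inoculated bilaterally sc with 2 million WM266.4 cells. Oral gavage once daily at 50 or 100 mg/kg began on day 6, at about 5 mm mean tumor diameter; groups of 9-10. Vehicle was 10% DMSO, 5% Tween 20 and 85% saline; controls got vehicle. Some 100 mg/kg doses were skipped. Tumors measured three times weekly; excised and weighed on day 21.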

CCNC(=O)c1cc2c(-c3cc(OCCN(CC)CC)c(Cl)cc3Cl)nc(N)nc2s1
metabolised at 10 min, 1 µM [1]: 17.3%
T/C [2]: 15.9%
